Assay results of several laboratories.
Each line is one published result; the experiments were not run side by side.
Target: Mitogen-activated protein kinase 13 (MAPK13, Homo sapiens, UniProt O15264)
One construct used (O15264 1-365): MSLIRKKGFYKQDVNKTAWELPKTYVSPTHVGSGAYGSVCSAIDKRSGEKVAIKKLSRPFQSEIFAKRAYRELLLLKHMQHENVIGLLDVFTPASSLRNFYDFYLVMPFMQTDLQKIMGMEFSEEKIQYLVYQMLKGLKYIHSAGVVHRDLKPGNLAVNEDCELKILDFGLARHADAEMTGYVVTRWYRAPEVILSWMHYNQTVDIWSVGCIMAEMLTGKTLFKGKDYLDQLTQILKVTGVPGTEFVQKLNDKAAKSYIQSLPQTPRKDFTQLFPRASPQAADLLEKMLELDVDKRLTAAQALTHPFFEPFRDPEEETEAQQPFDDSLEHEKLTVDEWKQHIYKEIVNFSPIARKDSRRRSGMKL

Cc1cnc(Nc2ccc(C(=O)N3CCC(N4CCCC4)CC3)cc2)nc1-c1cc2ccccc2s1 — remaining binding (binding, competition with immobilised ligand; 1 µM): 100%
C[C@H]1CCN(c2nccc(-c3cnn4ncccc34)n2)C1 — remaining binding (binding; 1 µM): 83%
COc1ncc2cc3ccccc3nc2c1C#N — remaining binding (cell-free assay, competition with immobilised ligand; 5 µM): 79%
C[C@@]1(Cc2ccc(C#N)cc2)C(=O)N(c2cc(Cl)cc(Cl)c2)c2ncc(C(=O)NC3(c4nc(C5CCC5)no4)CC3)n21 — remaining binding (cell-free assay, competition with immobilised ligand; 1 µM): 100%
COc1cnc(Nc2cccc(S(N)(=O)=O)c2)nc1N1CCN(c2ccccc2)C(=O)C1 — remaining binding (binding, competition with immobilised ligand; 1 µM): 95%
CN(c1nccc(-c2cnn3ncccc23)n1)C1CC1 — remaining binding (binding; 1 µM): 100%
Cc1c[nH]c2nccc(Oc3c(F)cc(Nc4cc(Cl)nc(N)n4)cc3F)c12 — remaining binding (cell-free assay, competition with immobilised ligand; 0.1 µM): 89%
Nc1ncc2c(n1)-c1c([nH]c3ccc(C#CC4CC4)cc13)CCCC2 — remaining binding (binding, competition with immobilised ligand; 1 µM): 100%
Cc1cnn2ncc(-c3ccnc(N(C)C)n3)c2c1 — remaining binding (binding; 1 µM): 100%
O=C(NCC1CCOCC1)c1n[nH]cc1NC(=O)c1c(F)cccc1F — remaining binding (binding, competition with immobilised ligand; 1 µM): 100%
FC(F)(F)Oc1cccc(-c2cnc3ccc(-c4ccncc4)nn23)c1 — remaining binding (cell-free assay, competition with immobilised ligand; 5 µM): 97%
COc1ccnn2ncc(-c3ccnc(N(C)C)n3)c12 — remaining binding (binding; 1 µM): 100%
CN1CCN(c2cnc3c(C4CCN(C(=O)c5ccc(OC(F)(F)F)cc5N)CC4)ncnc3c2)CC1 — remaining binding (cell-free assay, competition with immobilised ligand; 1 µM): 100%
COc1cnc(Nc2cccc(S(N)(=O)=O)c2)nc1N1CCN(c2ccccc2)CC1 — remaining binding (binding, competition with immobilised ligand; 1 µM): 100%
CS(=O)(=O)N1CCCC(NC(=O)[C@H](CCC2CCCCC2)NC(=O)c2ccc(CNC(=O)c3cnc4ccccn34)cc2)C1 (stereo partly shown) — remaining binding (cell-free assay, competition with immobilised ligand; 0.1 µM): 100%
O=C(c1ccc(Nc2nccc(-c3cc4ccccc4s3)n2)cc1)N1CCC(N2CCCC2)CC1 — remaining binding (binding, competition with immobilised ligand; 1 µM): 100%
c1cnn2ncc(-c3ccnc(N4CCC45COC5)n3)c2c1 — remaining binding (binding; 1 µM): 78%
NS(=O)(=O)c1cc(NC(=O)Cc2ccccc2)ccc1Oc1cccc(Cl)c1 — remaining binding (cell-free assay, competition with immobilised ligand; 1 µM): 100%
CN(C)c1ncc(F)c(-c2cnn3ncccc23)n1 — remaining binding (binding; 1 µM): 96%
Cc1cc(NC(=O)c2cccc(S(F)(F)(F)(F)F)c2)cc(-n2ccn3nc(-c4cccnc4)cc23)c1 — remaining binding (cell-free assay, competition with immobilised ligand; 1 µM): 79.6%
N[C@H]1CCN(c2nccc(-c3cnn4ncccc34)n2)C1 — remaining binding (binding; 1 µM): 84%
O=C(c1ccc(Nc2ncc(Cl)c(-c3cc4ccccc4s3)n2)cc1)N1CCC(N2CCCC2)CC1 — remaining binding (binding, competition with immobilised ligand; 1 µM): 100%
